Measured values as given in ChEMBL document CHEMBL4689842, “EUbOPEN Chemogenomics Library wave 1” (2021).

Test system: HEK-293T
Assay: Multiplex assay against HEK293T;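 for Population Tubulin-Different-Phenotype (%): share of the cells with healthy nuclei that show this phenotype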
Type: toxicity, cell-based
Settings: human
Method in brief: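 Per cents of healthy-nucleus cells form the tubulin, mitochondrial-mass and membrane-permeability phenotype values. Live cells were stained at seeding with Hoechst33342, BioTracker Green Microtubule Cytoskeleton Dye, MitoTracker Red and Annexin V Alexa Fluor 680. After compound addition they were imaged on a CQ1 microscope at 37°C and 5% CO2, and CellPathfinder machine-learning gating split them into Hoechst high-intensity objects or normal cells, normal cells into healthy, pyknosed or fragmented nuclei, and pyknosed cells into mitotic or apoptotic.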

[1] = 12 h, 1 µM, compound concentration 1 uM, replicate 1
[2] = 12 h, 1 µM, compound concentration 1 uM, replicate 2
[3] = 12 h, 10 µM, compound concentration 10 uM, replicate 1
[4] = 12 h, 10 µM, compound concentration 10 uM, replicate 2
[5] = 24 h, 1 µM, compound concentration 1 uM, replicate 1
[6] = 24 h, 1 µM, compound concentration 1 uM, replicate 2
[7] = 24 h, 10 µM, compound concentration 10 uM, replicate 1
[8] = 24 h, 10 µM, compound concentration 10 uM, replicate 2
[9] = 12 h, 0 µM, compound concentration 0 uM, replicate 1
[10] = 12 h, 0 µM, compound concentration 0 uM, replicate 2
[11] = 24 h, 0 µM, compound concentration 0 uM, replicate 1
[12] = 24 h, 0 µM, compound concentration 0 uM, replicate 2

Structure (SMILES): CCN1CCN(c2ccc(Nc3cc(N(C)C(=O)Nc4c(Cl)c(OC)cc(OC)c4Cl)ncn3)cc2)CC1 [INFIGRATINIB]
- Population Apoptotic (%) [1]: 26%
- Population Fragmented Nuclei (%) [1]: 18%
- Population Healthy Nuclei (%) [1]: 37%
- Population Hoechst High Intensity Objects (%) [1]: 19%
- Population Membrane Permeable-Phenotype (%) [1]: 18%
- Population Mitochondria Different-Phenotype (%) [1]: 14%
- Population Mitotic Cells (%) [1]: 73%
- Population Normal (%) [1]: 80%
- Population Pyknosed Nuclei (%) [1]: 44%
- Population Tubulin-Different-Phenotype (%) [1]: 52%
- Total Cell Count [1]: 470
- Population Apoptotic (%) [2]: 14%
- Population Fragmented Nuclei (%) [2]: 4%
- Population Healthy Nuclei (%) [2]: 84%
- Population Hoechst High Intensity Objects (%) [2]: 3%
- Population Membrane Permeable-Phenotype (%) [2]: 6%
- Population Mitochondria Different-Phenotype (%) [2]: 27%
- Population Mitotic Cells (%) [2]: 85%
- Population Normal (%) [2]: 96%
- Population Pyknosed Nuclei (%) [2]: 11%
- Population Tubulin-Different-Phenotype (%) [2]: 81%
- Total Cell Count [2]: 1084
- Population Apoptotic (%) [3]: 18%
- Population Fragmented Nuclei (%) [3]: 19%
- Population Healthy Nuclei (%) [3]: 56%
- Population Hoechst High Intensity Objects (%) [3]: 14%
- Population Membrane Permeable-Phenotype (%) [3]: 7%
- Population Mitochondria Different-Phenotype (%) [3]: 10%
- Population Mitotic Cells (%) [3]: 81%
- Population Normal (%) [3]: 85%
- Population Pyknosed Nuclei (%) [3]: 23%
- Population Tubulin-Different-Phenotype (%) [3]: 13%
- Total Cell Count [3]: 527
- Population Apoptotic (%) [4]: 9%
- Population Fragmented Nuclei (%) [4]: 7%
- Population Healthy Nuclei (%) [4]: 87%
- Population Hoechst High Intensity Objects (%) [4]: 2%
- Population Membrane Permeable-Phenotype (%) [4]: 5%
- Population Mitochondria Different-Phenotype (%) [4]: 11%
- Population Mitotic Cells (%) [4]: 90%
- Population Normal (%) [4]: 97%
- Population Pyknosed Nuclei (%) [4]: 5%
- Population Tubulin-Different-Phenotype (%) [4]: 24%
- Total Cell Count [4]: 1732
- Population Apoptotic (%) [5]: 37%
- Population Fragmented Nuclei (%) [5]: 16%
- Population Healthy Nuclei (%) [5]: 60%
- Population Hoechst High Intensity Objects (%) [5]: 19%
- Population Membrane Permeable-Phenotype (%) [5]: 10%
- Population Mitochondria Different-Phenotype (%) [5]: 31%
- Population Mitotic Cells (%) [5]: 62%
- Population Normal (%) [5]: 80%
- Population Pyknosed Nuclei (%) [5]: 23%
- Population Tubulin-Different-Phenotype (%) [5]: 78%
- Total Cell Count [5]: 436
- Population Apoptotic (%) [6]: 6%
- Population Fragmented Nuclei (%) [6]: 7%
- Population Healthy Nuclei (%) [6]: 82%
- Population Hoechst High Intensity Objects (%) [6]: 5%
- Population Membrane Permeable-Phenotype (%) [6]: 9%
- Population Mitochondria Different-Phenotype (%) [6]: 20%
- Population Mitotic Cells (%) [6]: 93%
- Population Normal (%) [6]: 94%
- Population Pyknosed Nuclei (%) [6]: 9%
- Population Tubulin-Different-Phenotype (%) [6]: 87%
- Total Cell Count [6]: 1343
- Population Apoptotic (%) [7]: 19%
- Population Fragmented Nuclei (%) [7]: 13%
- Population Healthy Nuclei (%) [7]: 76%
- Population Hoechst High Intensity Objects (%) [7]: 10%
- Population Membrane Permeable-Phenotype (%) [7]: 15%
- Population Mitochondria Different-Phenotype (%) [7]: 4%
- Population Mitotic Cells (%) [7]: 80%
- Population Normal (%) [7]: 89%
- Population Pyknosed Nuclei (%) [7]: 9%
- Population Tubulin-Different-Phenotype (%) [7]: 24%
- Total Cell Count [7]: 608
- Population Apoptotic (%) [8]: 10%
- Population Fragmented Nuclei (%) [8]: 23%
- Population Healthy Nuclei (%) [8]: 74%
- Population Hoechst High Intensity Objects (%) [8]: 4%
- Population Membrane Permeable-Phenotype (%) [8]: 11%
- Population Mitochondria Different-Phenotype (%) [8]: 2%
- Population Mitotic Cells (%) [8]: 90%
- Population Normal (%) [8]: 95%
- Population Pyknosed Nuclei (%) [8]: 2%
- Population Tubulin-Different-Phenotype (%) [8]: 26%
- Total Cell Count [8]: 3002

Structure (SMILES): CCNc1cc(N[C@H]2CC[C@H](O)CC2)nc(Nc2ccc3c(ccn3Cc3ccccc3)c2)n1
- Population Apoptotic (%) [9]: 42%
- Population Fragmented Nuclei (%) [9]: 21%
- Population Healthy Nuclei (%) [9]: 10%
- Population Hoechst High Intensity Objects (%) [9]: 21%
- Population Membrane Permeable-Phenotype (%) [9]: 16%
- Population Mitochondria Different-Phenotype (%) [9]: 41%
- Population Mitotic Cells (%) [9]: 57%
- Population Normal (%) [9]: 78%
- Population Pyknosed Nuclei (%) [9]: 67%
- Population Tubulin-Different-Phenotype (%) [9]: 50%
- Total Cell Count [9]: 667
- Population Apoptotic (%) [10]: 29%
- Population Fragmented Nuclei (%) [10]: 3%
- Population Healthy Nuclei (%) [10]: 38%
- Population Hoechst High Intensity Objects (%) [10]: 6%
- Population Membrane Permeable-Phenotype (%) [10]: 1%
- Population Mitochondria Different-Phenotype (%) [10]: 83%
- Population Mitotic Cells (%) [10]: 70%
- Population Normal (%) [10]: 93%
- Population Pyknosed Nuclei (%) [10]: 58%
- Population Tubulin-Different-Phenotype (%) [10]: 97%
- Total Cell Count [10]: 1155
- Population Apoptotic (%) [1]: 23%
- Population Fragmented Nuclei (%) [1]: 12%
- Population Healthy Nuclei (%) [1]: 54%
- Population Hoechst High Intensity Objects (%) [1]: 10%
- Population Mitochondria Different-Phenotype (%) [1]: 27%
- Population Mitotic Cells (%) [1]: 76%
- Population Normal (%) [1]: 89%
- Population Pyknosed Nuclei (%) [1]: 32%
- Population Tubulin-Different-Phenotype (%) [1]: 46%
- Total Cell Count [1]: 618
- Population Apoptotic (%) [2]: 7%
- Population Fragmented Nuclei (%) [2]: 3%
- Population Healthy Nuclei (%) [2]: 85%
- Population Hoechst High Intensity Objects (%) [2]: 2%
- Population Membrane Permeable-Phenotype (%) [2]: 10%
- Population Mitochondria Different-Phenotype (%) [2]: 33%
- Population Mitotic Cells (%) [2]: 92%
- Population Normal (%) [2]: 97%
- Population Pyknosed Nuclei (%) [2]: 11%
- Population Tubulin-Different-Phenotype (%) [2]: 80%
- Total Cell Count [2]: 1484
- Population Apoptotic (%) [11]: 59%
- Population Fragmented Nuclei (%) [11]: 26%
- Population Healthy Nuclei (%) [11]: 10%
- Population Hoechst High Intensity Objects (%) [11]: 19%
- Population Membrane Permeable-Phenotype (%) [11]: 5%
- Population Mitochondria Different-Phenotype (%) [11]: 51%
- Population Mitotic Cells (%) [11]: 40%
- Population Normal (%) [11]: 80%
- Population Pyknosed Nuclei (%) [11]: 63%
- Population Tubulin-Different-Phenotype (%) [11]: 53%
- Total Cell Count [11]: 694
- Population Apoptotic (%) [12]: 37%
- Population Fragmented Nuclei (%) [12]: 2%
- Population Healthy Nuclei (%) [12]: 30%
- Population Hoechst High Intensity Objects (%) [12]: 8%
- Population Membrane Permeable-Phenotype (%) [12]: 2%
- Population Mitochondria Different-Phenotype (%) [12]: 91%
- Population Mitotic Cells (%) [12]: 62%
- Population Normal (%) [12]: 91%
- Population Pyknosed Nuclei (%) [12]: 66%
- Population Tubulin-Different-Phenotype (%) [12]: 96%
- Total Cell Count [12]: 1176
- Population Apoptotic (%) [5]: 20%
- Population Fragmented Nuclei (%) [5]: 9%
- Population Healthy Nuclei (%) [5]: 76%
- Population Hoechst High Intensity Objects (%) [5]: 7%
- Population Membrane Permeable-Phenotype (%) [5]: 8%
- Population Mitochondria Different-Phenotype (%) [5]: 18%
- Population Mitotic Cells (%) [5]: 79%
- Population Normal (%) [5]: 92%
- Population Pyknosed Nuclei (%) [5]: 13%
- Population Tubulin-Different-Phenotype (%) [5]: 54%
- Total Cell Count [5]: 703
- Population Apoptotic (%) [6]: 9%
- Population Fragmented Nuclei (%) [6]: 11%
- Population Healthy Nuclei (%) [6]: 83%
- Population Hoechst High Intensity Objects (%) [6]: 2%
- Population Membrane Permeable-Phenotype (%) [6]: 12%
- Population Mitochondria Different-Phenotype (%) [6]: 14%
- Population Mitotic Cells (%) [6]: 90%
- Population Normal (%) [6]: 97%
- Population Pyknosed Nuclei (%) [6]: 4%
- Population Tubulin-Different-Phenotype (%) [6]: 75%
- Total Cell Count [6]: 2335
